We go through three compounds from ChEMBL document CHEMBL4371006, “Discovery of N-[4-(Quinolin-4-yloxy)phenyl]benzenesulfonamides as Novel AXL Kinase Inhibitors” (J Med Chem, 2018).

The target of series [1] is Mitogen-activated protein kinase kinase kinase kinase 5 (Homo sapiens, UniProt Q9Y4K4). In words: Binding affinity to MAP4K5 in SILAC-labeled human MDA-MB-231 cells lysate by mass spectrometry based kinAffinity assay. In kind it is subcellular. The gist of the method:
(§1)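 Chemical proteomics: MDA-MB-231 lysate bound to matrix of immobilized broad kinase inhibitors at several densities (BC50), then competed with increasing free compound (CC50); proteins quantified by mass spectrometry, Kd via Cheng-Prusoff. Two competition formats run in parallel to check equilibrium.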

Series [2] concerns the target Serine/threonine-protein kinase 10 (Homo sapiens, UniProt O94804). Description: Binding affinity to LOK in SILAC-labeled human MDA-MB-231 cells lysate by mass spectrometry based kinAffinity assay. In kind it is subcellular. The gist of the method: as §1
Series [3] can be described thus: Toxicity in mouse assessed as drug tolerability at 300 mg/kg, po. In kind it is organism-based. Particulars: in vivo.
Another series addresses Activin receptor type-1 (Homo sapiens, UniProt Q04771). Description: Binding affinity to ACVR1 in SILAC-labeled human MDA-MB-231 cells lysate by mass spectrometry based kinAffinity assay. In kind it is subcellular. Put shortly:
as §1

Series [4] has as its target Tyrosine-protein kinase Yes (Homo sapiens, UniProt P07947). In words: Binding affinity to YES in SILAC-labeled human MDA-MB-231 cells lysate by mass spectrometry based kinAffinity assay. In kind it is subcellular. Put shortly:
(§2)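 MDA-MB-231 lysate applied to KinAffinity matrix of immobilized broadband kinase inhibitors at graded densities to obtain BC50 per target. Competition then run with increasing free compound to give CC50; Kd derived by Cheng-Prusoff. Two competition experiments in parallel to check equilibrium, one with lysate pre-incubated with compound before adding matrix. Quantitation by mass spectrometry.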

A short description of series [5]: Intrinsic clearance in human liver microsomes at 5 uM after 60 mins in presence of NADPH by LC-MS/MS analysis. In kind it is ADME, Microsome. Particulars: read-out: CLH. The gist of the method:
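Compound at 5 µM with 1 mg/mL human or mouse liver microsomes plus an NADPH-regenerating system, in 100 mM potassium phosphate at 37°C. Reactions were stopped with acetonitrile at sampling times. Percent remaining versus time 0 was measured by HPLC, in duplicate.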

Series [6] addresses T1, Tyrosine-protein kinase receptor UFO (Homo sapiens, UniProt P30530).
T1 sequence (P30530 whole entry): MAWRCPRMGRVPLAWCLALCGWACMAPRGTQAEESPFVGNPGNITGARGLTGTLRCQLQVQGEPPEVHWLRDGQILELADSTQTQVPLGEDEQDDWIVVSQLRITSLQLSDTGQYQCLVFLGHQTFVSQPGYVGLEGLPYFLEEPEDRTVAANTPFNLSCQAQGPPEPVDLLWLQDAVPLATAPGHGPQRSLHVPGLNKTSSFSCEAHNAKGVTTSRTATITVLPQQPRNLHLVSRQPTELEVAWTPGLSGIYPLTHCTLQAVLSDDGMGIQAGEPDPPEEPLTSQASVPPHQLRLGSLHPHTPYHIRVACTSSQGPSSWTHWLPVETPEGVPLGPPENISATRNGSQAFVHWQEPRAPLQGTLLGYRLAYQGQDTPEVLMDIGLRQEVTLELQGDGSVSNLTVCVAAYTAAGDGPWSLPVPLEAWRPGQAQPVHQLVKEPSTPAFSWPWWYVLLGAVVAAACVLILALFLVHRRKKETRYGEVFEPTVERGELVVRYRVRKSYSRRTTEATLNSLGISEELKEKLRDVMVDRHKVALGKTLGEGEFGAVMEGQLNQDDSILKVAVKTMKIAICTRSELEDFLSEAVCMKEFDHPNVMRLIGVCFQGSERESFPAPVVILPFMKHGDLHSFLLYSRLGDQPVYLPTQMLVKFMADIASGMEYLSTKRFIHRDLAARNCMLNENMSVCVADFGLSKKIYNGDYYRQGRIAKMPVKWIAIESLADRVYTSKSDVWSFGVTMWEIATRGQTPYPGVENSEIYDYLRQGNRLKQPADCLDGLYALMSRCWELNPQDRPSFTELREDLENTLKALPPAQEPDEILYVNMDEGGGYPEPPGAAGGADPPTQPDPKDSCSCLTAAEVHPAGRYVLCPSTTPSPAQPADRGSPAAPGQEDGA
In words: Binding affinity to AXL in SILAC-labeled human MDA-MB-231 cells lysate by mass spectrometry based kinAffinity assay. In kind it is subcellular. The gist of the method: as §1

For series [7], the target named is Serine/threonine-protein kinase 3 (Homo sapiens, UniProt Q13188). Description: Binding affinity to MST2 in SILAC-labeled human MDA-MB-231 cells lysate by mass spectrometry based kinAffinity assay. In kind it is subcellular. The gist of the method: as §2
In the next series the target is Aurora kinase A (Homo sapiens, UniProt O14965). In words: Binding affinity to AURKA in SILAC-labeled human MDA-MB-231 cells lysate by mass spectrometry based kinAffinity assay. In kind it is subcellular. The gist of the method: as §1
Series [8] in a line: Protein binding in human plasma. In kind it is ADME, cell-free. As to conditions: read-out: PPB (converted).
A short description of series [9]: Permeability of the compound in 0.025 M phosphate buffer at pH 7.4 assessed drug flux level after 5 hrs by PAMPA. In kind it is ADME. As to conditions: pH 7.4, 5 h. Put shortly: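 PAMPA: donor at 0.5 mM in pH 7.4 0.025 M phosphate buffer, diluted from 1 mM DMSO stock. Filters are coated with 1% phosphatidylcholine in dodecane, and the acceptor is 50% DMSO in phosphate buffer. Incubated 5 h at room temperature with gentle shaking. Donor and acceptor are analyzed by HPLC-UV to calculate Papp. Three plates were run on different days.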
On the technique in general: The PAMPA barrier holds no transporters, so it reflects passive diffusion.

The target in series [10] is 5'-AMP-activated protein kinase catalytic subunit alpha-1 (Homo sapiens, UniProt Q13131). Description: Binding affinity to PRKAA1 in SILAC-labeled human MDA-MB-231 cells lysate by mass spectrometry based kinAffinity assay. In kind it is subcellular. Put shortly: as §2
For series [11], the target named is 5'-AMP-activated protein kinase subunit beta-2 (Homo sapiens, UniProt O43741). Description: Binding affinity to PRKAB2 in SILAC-labeled human MDA-MB-231 cells lysate by mass spectrometry based kinAffinity assay. In kind it is subcellular. Put shortly: as §2
The target of series [12] is Mitogen-activated protein kinase kinase kinase 20 (Homo sapiens, UniProt Q9NYL2). Description: Binding affinity to ZAK in SILAC-labeled human MDA-MB-231 cells lysate by mass spectrometry based kinAffinity assay. In kind it is subcellular. Put shortly:
as §2

In series [13] the target is Serine/threonine-protein kinase Nek1 (Homo sapiens, UniProt Q96PY6). Description: Binding affinity to NEK1 in SILAC-labeled human MDA-MB-231 cells lysate by mass spectrometry based kinAffinity assay. In kind it is subcellular. The gist of the method:
as §2

The nature of series [14]: AUC (0 to infinity) in mouse at 1 to 2 mg/kg, iv by LC/MS/MS analysis. In kind it is ADME, organism-based. Particulars: in vivo. Put shortly: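 Male ICR mice (27 ± 5 g, n = 3) dosed iv via tail vein at 2 or 1 mg/kg in 30% PEG400/5% ethanol in water. Jugular blood (0.3 mL, heparin) sampled at set times over 24 h or more; plasma separated, acetonitrile-precipitated, drug quantified by LC/MS/MS; parameters from noncompartmental-type software estimation.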

Series [15] addresses Ribosomal protein S6 kinase alpha-1 (Homo sapiens, UniProt Q15418). Description: Binding affinity to RPS6KA1 in SILAC-labeled human MDA-MB-231 cells lysate by mass spectrometry based kinAffinity assay. In kind it is subcellular. The gist of the method:
as §2

Series [16] has as its target Serine/threonine-protein kinase SIK2 (Homo sapiens, UniProt Q9H0K1). Description: Binding affinity to QIK in SILAC-labeled human MDA-MB-231 cells lysate by mass spectrometry based kinAffinity assay. In kind it is subcellular. The gist of the method:
as §2

Sequence of Serine/threonine-protein kinase 3 (Q13188 whole entry): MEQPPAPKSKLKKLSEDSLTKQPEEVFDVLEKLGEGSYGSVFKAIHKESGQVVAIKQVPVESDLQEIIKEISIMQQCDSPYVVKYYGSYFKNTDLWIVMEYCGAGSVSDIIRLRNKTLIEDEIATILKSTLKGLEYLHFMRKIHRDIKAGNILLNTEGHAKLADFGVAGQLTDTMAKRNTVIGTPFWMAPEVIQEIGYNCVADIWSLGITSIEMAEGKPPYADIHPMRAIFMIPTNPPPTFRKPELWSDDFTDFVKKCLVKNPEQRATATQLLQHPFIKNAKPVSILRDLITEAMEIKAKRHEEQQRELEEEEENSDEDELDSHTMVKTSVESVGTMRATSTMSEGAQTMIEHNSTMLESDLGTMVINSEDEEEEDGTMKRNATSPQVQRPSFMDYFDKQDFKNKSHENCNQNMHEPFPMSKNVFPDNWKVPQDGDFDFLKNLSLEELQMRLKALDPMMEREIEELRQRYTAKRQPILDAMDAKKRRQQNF
Sequence of Tyrosine-protein kinase Yes (P07947 whole entry): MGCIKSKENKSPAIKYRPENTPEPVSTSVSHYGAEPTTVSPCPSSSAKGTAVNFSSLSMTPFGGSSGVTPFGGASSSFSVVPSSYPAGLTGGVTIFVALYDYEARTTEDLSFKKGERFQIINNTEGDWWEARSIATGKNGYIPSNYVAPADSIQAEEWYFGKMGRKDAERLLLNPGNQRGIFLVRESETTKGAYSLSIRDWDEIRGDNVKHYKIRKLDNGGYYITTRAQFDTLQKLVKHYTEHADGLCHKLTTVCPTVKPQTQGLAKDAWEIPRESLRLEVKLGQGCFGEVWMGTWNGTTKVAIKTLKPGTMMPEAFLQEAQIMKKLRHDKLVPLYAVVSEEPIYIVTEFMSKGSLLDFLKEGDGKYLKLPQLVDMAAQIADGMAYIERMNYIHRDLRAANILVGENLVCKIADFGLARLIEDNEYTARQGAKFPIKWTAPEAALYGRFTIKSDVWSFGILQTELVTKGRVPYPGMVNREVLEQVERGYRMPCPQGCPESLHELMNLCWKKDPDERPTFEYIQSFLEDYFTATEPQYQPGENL
Sequence of Serine/threonine-protein kinase SIK2 (Q9H0K1 whole entry): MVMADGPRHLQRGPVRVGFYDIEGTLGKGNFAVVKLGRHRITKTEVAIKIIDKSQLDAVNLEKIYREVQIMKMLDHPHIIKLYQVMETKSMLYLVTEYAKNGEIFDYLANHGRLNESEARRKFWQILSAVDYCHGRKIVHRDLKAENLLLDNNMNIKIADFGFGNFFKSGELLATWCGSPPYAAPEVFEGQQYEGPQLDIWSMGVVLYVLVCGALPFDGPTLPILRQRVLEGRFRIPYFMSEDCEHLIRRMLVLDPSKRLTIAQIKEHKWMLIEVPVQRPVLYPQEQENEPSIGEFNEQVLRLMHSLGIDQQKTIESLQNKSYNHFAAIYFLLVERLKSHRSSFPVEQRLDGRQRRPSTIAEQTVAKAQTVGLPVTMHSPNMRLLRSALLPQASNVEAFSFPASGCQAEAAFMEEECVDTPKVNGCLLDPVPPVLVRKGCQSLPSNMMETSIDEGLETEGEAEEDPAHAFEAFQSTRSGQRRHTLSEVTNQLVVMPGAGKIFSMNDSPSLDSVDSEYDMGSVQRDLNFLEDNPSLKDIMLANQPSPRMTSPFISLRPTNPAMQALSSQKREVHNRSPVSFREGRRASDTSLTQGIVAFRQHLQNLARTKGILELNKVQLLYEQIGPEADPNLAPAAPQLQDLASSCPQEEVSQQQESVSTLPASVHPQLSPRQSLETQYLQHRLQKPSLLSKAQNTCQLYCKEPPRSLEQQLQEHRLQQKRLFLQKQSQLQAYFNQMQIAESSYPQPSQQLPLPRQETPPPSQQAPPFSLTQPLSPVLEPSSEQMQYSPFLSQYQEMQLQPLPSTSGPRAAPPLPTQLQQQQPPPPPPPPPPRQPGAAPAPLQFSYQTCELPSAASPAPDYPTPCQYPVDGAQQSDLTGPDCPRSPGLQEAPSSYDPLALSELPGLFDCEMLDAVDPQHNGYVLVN
Sequence of Activin receptor type-1 (Q04771 whole entry): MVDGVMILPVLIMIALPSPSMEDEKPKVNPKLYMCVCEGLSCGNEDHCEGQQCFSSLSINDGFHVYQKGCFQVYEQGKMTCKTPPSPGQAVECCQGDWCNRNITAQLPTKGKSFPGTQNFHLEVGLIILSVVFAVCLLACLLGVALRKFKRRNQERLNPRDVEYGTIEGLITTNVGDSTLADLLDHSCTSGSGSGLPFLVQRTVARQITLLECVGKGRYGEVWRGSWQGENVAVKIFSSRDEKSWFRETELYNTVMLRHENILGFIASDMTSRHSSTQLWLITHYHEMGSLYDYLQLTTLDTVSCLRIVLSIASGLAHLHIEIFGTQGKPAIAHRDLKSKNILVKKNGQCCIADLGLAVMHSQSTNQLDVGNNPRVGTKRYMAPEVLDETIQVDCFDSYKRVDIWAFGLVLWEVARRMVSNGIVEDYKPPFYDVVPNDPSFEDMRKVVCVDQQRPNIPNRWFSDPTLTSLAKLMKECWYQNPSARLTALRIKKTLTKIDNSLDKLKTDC
Sequence of Mitogen-activated protein kinase kinase kinase 20 (Q9NYL2 whole entry): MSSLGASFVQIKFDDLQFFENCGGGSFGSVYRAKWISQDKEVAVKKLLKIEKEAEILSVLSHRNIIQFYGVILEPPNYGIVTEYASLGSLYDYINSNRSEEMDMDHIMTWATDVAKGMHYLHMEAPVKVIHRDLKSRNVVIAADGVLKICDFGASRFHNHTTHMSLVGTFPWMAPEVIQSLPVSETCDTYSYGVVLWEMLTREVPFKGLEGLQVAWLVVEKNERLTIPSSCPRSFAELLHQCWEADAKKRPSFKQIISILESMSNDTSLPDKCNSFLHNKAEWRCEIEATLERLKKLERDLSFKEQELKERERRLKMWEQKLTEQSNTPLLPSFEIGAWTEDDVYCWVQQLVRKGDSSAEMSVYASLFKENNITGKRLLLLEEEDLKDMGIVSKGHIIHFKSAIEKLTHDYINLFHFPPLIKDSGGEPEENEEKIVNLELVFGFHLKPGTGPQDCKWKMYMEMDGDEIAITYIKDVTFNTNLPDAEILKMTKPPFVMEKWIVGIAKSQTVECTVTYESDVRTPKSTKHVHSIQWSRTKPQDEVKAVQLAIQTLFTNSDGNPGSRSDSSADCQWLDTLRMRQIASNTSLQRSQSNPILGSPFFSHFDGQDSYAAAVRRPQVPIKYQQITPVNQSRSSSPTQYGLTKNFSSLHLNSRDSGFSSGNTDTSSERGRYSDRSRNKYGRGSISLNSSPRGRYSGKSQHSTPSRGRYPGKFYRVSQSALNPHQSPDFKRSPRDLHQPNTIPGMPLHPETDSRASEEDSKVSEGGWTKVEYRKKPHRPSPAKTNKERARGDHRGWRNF
Sequence of Serine/threonine-protein kinase Nek1 (Q96PY6 whole entry): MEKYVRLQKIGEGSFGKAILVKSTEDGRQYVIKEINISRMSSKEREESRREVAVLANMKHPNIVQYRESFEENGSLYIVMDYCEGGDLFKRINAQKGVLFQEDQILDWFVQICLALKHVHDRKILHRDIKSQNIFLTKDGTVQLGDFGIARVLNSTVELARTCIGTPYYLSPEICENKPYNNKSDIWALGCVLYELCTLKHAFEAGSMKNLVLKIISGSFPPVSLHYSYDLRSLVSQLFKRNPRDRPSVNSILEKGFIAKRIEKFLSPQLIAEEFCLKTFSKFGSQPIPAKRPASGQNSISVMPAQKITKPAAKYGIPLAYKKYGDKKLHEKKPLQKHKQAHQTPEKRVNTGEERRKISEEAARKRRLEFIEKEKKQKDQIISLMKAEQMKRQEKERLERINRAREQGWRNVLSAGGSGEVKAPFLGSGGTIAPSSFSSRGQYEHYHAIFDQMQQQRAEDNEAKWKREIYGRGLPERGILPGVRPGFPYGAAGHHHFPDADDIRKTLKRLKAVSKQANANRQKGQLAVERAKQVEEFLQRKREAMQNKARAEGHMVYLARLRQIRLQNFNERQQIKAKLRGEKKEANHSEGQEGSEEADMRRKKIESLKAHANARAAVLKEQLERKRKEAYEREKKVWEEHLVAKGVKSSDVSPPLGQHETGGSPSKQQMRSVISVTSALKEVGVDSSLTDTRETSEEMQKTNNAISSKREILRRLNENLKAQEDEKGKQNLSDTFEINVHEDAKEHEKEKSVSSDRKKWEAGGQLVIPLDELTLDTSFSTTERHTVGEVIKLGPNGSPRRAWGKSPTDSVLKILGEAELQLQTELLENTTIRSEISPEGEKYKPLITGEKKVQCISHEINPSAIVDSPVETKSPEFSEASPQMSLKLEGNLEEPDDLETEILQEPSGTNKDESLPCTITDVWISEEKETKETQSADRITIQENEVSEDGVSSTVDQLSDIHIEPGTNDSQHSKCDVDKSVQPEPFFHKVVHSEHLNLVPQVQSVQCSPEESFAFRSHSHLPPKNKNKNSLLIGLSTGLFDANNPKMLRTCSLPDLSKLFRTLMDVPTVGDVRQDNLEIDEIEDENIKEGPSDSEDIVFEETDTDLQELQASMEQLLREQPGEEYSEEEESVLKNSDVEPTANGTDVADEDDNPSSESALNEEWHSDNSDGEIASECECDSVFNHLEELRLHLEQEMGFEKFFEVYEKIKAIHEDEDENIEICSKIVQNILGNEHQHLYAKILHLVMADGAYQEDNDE
Sequence of Aurora kinase A (O14965 whole entry): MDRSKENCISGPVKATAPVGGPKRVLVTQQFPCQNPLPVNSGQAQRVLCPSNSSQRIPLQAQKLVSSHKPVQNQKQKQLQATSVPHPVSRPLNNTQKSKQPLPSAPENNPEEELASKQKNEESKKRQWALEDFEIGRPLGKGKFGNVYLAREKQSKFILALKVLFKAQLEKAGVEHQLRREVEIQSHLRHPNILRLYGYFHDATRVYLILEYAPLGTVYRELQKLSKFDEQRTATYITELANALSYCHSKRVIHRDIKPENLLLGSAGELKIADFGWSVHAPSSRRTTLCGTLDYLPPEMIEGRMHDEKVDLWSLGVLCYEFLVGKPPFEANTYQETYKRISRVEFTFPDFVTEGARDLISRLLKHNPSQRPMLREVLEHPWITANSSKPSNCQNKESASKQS

As for `COc1cc2c(Oc3ccc(NS(=O)(=O)c4cc(F)ccc4F)cc3F)ccnc2cc1OCCCN1CCN(C)CC1`, the “Kd(free)” value in [1] was 24 nM; in series [2], 3780 nM; at Activin receptor type-1, 52 nM; in [4] it was 178 nM; in series [6] it was 15 nM; in [7] it was more than 6454 nM. In addition, the “Kd(free)” value on Aurora kinase A worked out at 847 nM; in series [10] it was 616 nM; in series [11], 969 nM; in [12], 1180 nM; in series [13], 5146 nM; in series [15], 3152 nM. For the same compound, in [16], the “Kd(free)” value stood at 4518 nM. In [3], the Activity entry is on record as “Non-Toxic”. Further, in [5], the microsomal CLint at 5 µM came out at 60.5 µL/min/mg. For the same compound, in series [8], the fraction unbound was 0.009. Besides, in series [9], the permeability turned out to be 24.3%. This compound also registered an area under the curve AUC(0-inf) in series [14] of 2650 ng·h/mL.
In the case of `COc1cc2c(Oc3ccc(NS(=O)(=O)c4c(F)cccc4F)cc3F)ccnc2cc1OCCCN1CCN(C)CC1`, the “Kd(free)” value is 8 nM in [1]; 3039 nM in [2]; more than 70 nM at Activin receptor type-1; 40 nM in [4]; 6 nM in series [6]; 5223 nM in series [7]. Further, the “Kd(free)” value on Aurora kinase A worked out at 146 nM; in series [10], 786 nM; in [11], 1907 nM; in series [12], 3210 nM; in series [13], 5043 nM; in series [15], 5474 nM. In addition, the “Kd(free)” value in series [16] turned out to be 3545 nM.
For the compound `COc1cc2c(Oc3ccc(NS(=O)(=O)c4cc(F)ccc4F)cc3F)ccnc2cc1OCCCN1CCCC(C)C1` (stereo unspecified), the Activity result in series [3] is listed as “Non-Toxic”. Moreover, the microsomal CLint at 5 µM in series [5] was 18.3 µL/min/mg. Also, the fraction unbound in series [8] is 0.015. The permeability in [9] is listed as 46.1%. The same compound came in with an AUC(0-inf) in series [14] of 1400 ng·h/mL.

The term AUC(0-inf) denotes the area under the concentration-time curve extrapolated to infinity. A high value points to high exposure.
